Assay: Toxicity liver stage against HepG2, at 10uM
Assay type: cell-based
Parameters: test concentration 10 uM, cell line HepG2-A16-CD81EGFP
Conditions: human, HepG2-A16-CD81EGFP cells; read-out: INHIBITION
In short: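 Uninfected HepG2-A16-CD81EGFP cells, 3 × 10^3 per well, 1536-well, plated on prespotted compound at 10 μM final, parasite-free screening media added to match infected plates; puromycin 10 μM positive, DMSO 0.5% negative; run in parallel with 48 h PbLuc assay at 37 °C, 5% CO2; viability by CellTiter-Glo luminescence, normalized to controls.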

SMILES	cytotoxicity at 10 µM
COCCn1cnnc1C1CCCN(c2cnccn2)C1 (stereo not drawn)	-2.22%
CC(C)(C)c1nc(CN(Cc2cccnc2)C2CN3CCC2CC3)no1 (stereo not drawn)	-4.09%
CN(Cc1cnn(C)c1)S(=O)(=O)N1CCCC1c1ccco1 (stereo not drawn)	-5.78%
Cc1ccc(F)cc1CC(=O)N(CCN1CCOCC1)Cc1ccco1	-3.91%
Cc1csc2c(N3CCC(Cn4cc(C(C)(C)O)nn4)CC3)ncnc12	29.9%
CC(C)NC(=O)C[C@@H]1CCNC[C@@H]1Cc1cc(-c2ccccn2)on1	-3.15%
Cc1cc(C)c2c(N3CCN(C(=O)N(C)C)CC3)ncnc2n1	-1.18%
Cc1ncncc1C(=O)NCCn1nc2ccccn2c1=O	-6.89%
CCCC(NC(=O)c1cc(C)n(C2CC2)c1C)c1nnn[nH]1 (stereo not drawn)	-10.1%
COc1cccc2c1OCC(C(=O)N(Cc1ccncc1)CC(C)C)C2 (stereo not drawn)	-13.9%
CN(C)[C@@H]1CCN(S(=O)(=O)C2CC2)[C@H]1Cc1ccccc1	-7.46%
CC(CCc1cccn1C)NC(=O)Nc1cccn(C)c1=O (stereo not drawn)	3.14%
Cc1c(C(=O)NC2CC(C)(C)NC(C)(C)C2)cnn1-c1ccc(F)cc1	-45.7%
COC1CCN(c2ccc(F)cc2CN(C)CC(N)=O)CC1	-6.91%
Cc1ccc2c(n1)N(CCN(C)C)CCN(C(=O)c1ccoc1)C2	-74.4%
Cc1ccc(NC2CCN(C(=O)c3cnn(C(C)(C)C)c3)CC2)nn1	-0.939%
Cc1cnn(CC2CCCCN2C(=O)c2ccc(NC3CC3)nc2)c1 (stereo not drawn)	-11.9%
O=C(NCCC1=CCCCC1)c1ccc(-n2cccc2)nc1	-1.46%
CCCN1CCCC(O)(c2nc(C)c(COc3ccccc3)s2)CC1 (stereo not drawn)	2.27%
Cc1n[nH]c(C)c1C1CCCN1C(=O)NCCSC(C)(C)C (stereo not drawn)	-11%
CC(Cn1cccn1)NC(=O)c1ccsc1 (stereo not drawn)	-5.2%

SMILES	cytotoxicity at 10 µM
CCOCC(=O)N(C)c1ccc(F)c(Cl)c1	-3.99%
O=S(=O)(c1ccc(F)cc1F)N1CCCCC1c1nnc2n1CCCC2 (stereo not drawn)	2.22%
CC(C)N(C)CC(=O)NCc1ccccc1N1CCN(C)CC1	-7.85%
Cc1ccc(=O)n(CC2(O)CCN(Cc3cnn(C)c3)CC2)n1	3.12%
O=C(NCc1ccncc1)Nc1cc(C(F)(F)F)c[nH]c1=O	-9.86%
Cc1nc(CN2CCCC(c3nc(C)n4c(C)c(C)sc34)C2)co1 (stereo not drawn)	-21.7%
CC(CO)CSc1ncnc2[nH]ncc12 (stereo not drawn)	-12.3%
OCCNc1nccc(-c2cn3nccc3nc2C2CCCCC2)n1	-0.085%
Cc1ncc(CN2CCN(c3ccc4nncn4n3)C(C)C2)s1 (stereo not drawn)	-9.04%
CCC(NC(=O)CNCC(F)(F)F)c1cc(F)ccc1F (stereo not drawn)	-4.56%
Cc1nn(C)c2ncc(NC(=O)N3CCCCCC3)cc12	4.87%
Cc1csc(CN2CC[C@H]3C[C@H](c4nc(C)no4)O[C@@H]3C2)n1	-3.35%
COc1ccc(C(=O)C2CCCN(Cc3cnn(C)c3C)C2)c(OC)c1 (stereo not drawn)	-8.85%
Cc1nc(CN2CCN(CC(O)CN3CCOCC3)CC2)oc1C (stereo not drawn)	5.92%
Cc1nc(CNC(=O)N(Cc2ccccc2)CC(C)(C)O)oc1C	-2.28%
Cc1ncc(CNc2ccc(C(=O)NCc3ccco3)cc2C)s1	-10.5%
CCN1CC2(CNCCN(C(=O)Nc3ccccc3)C2)CC1=O (stereo not drawn)	0.346%
Cc1ccnc(C2(C)CCCN2S(=O)(=O)c2c(C)noc2C)n1 (stereo not drawn)	0.795%
CC(C)N(C)CC(=O)NCC(Cc1ccc(F)cc1)C(N)=O (stereo not drawn)	13.6%
CC(C(=O)Nc1ccnn1C(C)C)N1CCc2nn(C)c(=O)cc2C1 (stereo not drawn)	3.95%
CCN(CC)C(=O)c1ccc(Cl)c(NC(=O)c2cc(C(C)C)on2)c1	6.9%

SMILES	cytotoxicity at 10 µM
CC(C)c1cc(C(=O)N(c2ccc(F)cn2)C2CCOCC2)nn1C	-4.65%
CN(C)c1ncc(CNC(=O)Nc2ccc(C(F)(F)F)cc2)n1C	-49.9%
CCC(=O)N1CCC(Cc2ccccc2-c2ccncc2)(C(N)=O)C1 (stereo not drawn)	-25.3%
Cc1ccsc1CNCc1c(C(C)C)nn(C)c1N1CCOCC1	8.42%
Cc1nnc(NC(=O)NCCCN2CCC(C(N)=O)CC2)s1	5.61%
CCOc1ccccc1N(C)C(=O)c1ccc(Cl)cn1	0.0381%
O=C1CC2(CCN(Cc3ncc[nH]3)CC2)CN1Cc1ccc(Cl)cc1	5.85%
Cc1ccc(OCC(=O)NS(=O)(=O)Cc2ccccc2)cc1	2.07%
CN(CCCNC(=O)N1CCCC1c1ccsc1)c1ccccn1 (stereo not drawn)	-4.53%
Cc1noc(C(C)Nc2ccc3oc(C(C)C)nc3c2)n1 (stereo not drawn)	-7.84%
CS(=O)(=O)NCCNC(=O)NC1(c2ccc(F)cc2)CCCC1	-1.44%
Cc1ccc(NC2CCN(C(=O)Cc3c(C)noc3C)CC2)nn1	-8.13%
COc1ccc(C(=O)C2CCCN(c3nccc(N)n3)C2)c(C)c1 (stereo not drawn)	5.67%
O=C(CN1CCCC(Cn2cncn2)C1)Nc1cccnc1 (stereo not drawn)	2.01%
CCOCCN1CCn2c(C)nnc2C1	3.34%
CN(C)Cc1nnc(C2CCCN(c3nccc4ccccc34)C2)n1C (stereo not drawn)	-0.928%
Cc1ccc(N2CCCC(N3CCC4(CC3)OCCO4)C2=O)cc1 (stereo not drawn)	6.7%
Cn1cc(CN2C[C@@H]3CCCO[C@@H]3[C@H](NC(=O)CC3CC3)C2)cn1	-0.00726%
COc1ccc(CN(C)c2nc3c(cnn3C)c(=O)[nH]2)c(OC)c1	58.9%
CCc1nc(CCNC(=O)NC2CC(=O)N(C(C)(C)C)C2)cs1 (stereo not drawn)	-1.51%
CCc1ncc(C(=O)NCCn2c(C)cc(C)nc2=O)cn1	-1.75%

SMILES	cytotoxicity at 10 µM
O=C(NCc1nnc2n1CCC2)N(Cc1ccc(F)cc1)C1CC1	-5.31%
Cc1ccc(N2CCCC(NC(=O)Nc3cnn(C)c3)C2=O)cc1 (stereo not drawn)	-44%
CC(O)CN1CCN(C(=O)c2cc3ccccc3n2C)CC1 (stereo not drawn)	2.99%
COCCN(C)CC(=O)N1CCCC2(CCC(=O)N(CC3CC3)C2)C1 (stereo not drawn)	0.502%
CNC(=O)c1cccnc1N1CCN(Cc2ccccc2)C(CCO)C1 (stereo not drawn)	-6.03%
Cc1nc(CN2CCCC(Cn3cncn3)C2)nc2ccccc12 (stereo not drawn)	-16.2%
CCN(C(=O)c1ccc2nnc(C3CCN(C(C)=O)C3)n2c1)C(C)C (stereo not drawn)	-107%
Cc1c(C[S+](C)[O-])cccc1NC(=O)c1cc(Cl)ccn1 (stereo not drawn)	9.41%
CN(Cc1nnc2n1CCC2)C(=O)c1ccc(=O)n(C)n1	-8.16%
O=S1(=O)CCC(n2cc(CNc3ccccc3Br)cn2)C1 (stereo not drawn)	-4.9%
NC(=O)C1CN(c2ccc(F)cc2)CCN1 (stereo not drawn)	-4.98%
Clc1ccc(C2(CNC3=NCCN3)CC2)cc1	7.38%
COc1ccc(CCC(=O)N2CCNCC2C(=O)N2CCCC2)cc1 (stereo not drawn)	1.18%
Cc1ncsc1C(=O)NCCc1cccs1	-15.3%
O=C(NCCNC(=O)C1Cc2cc(F)ccc2O1)C1CCCCC1 (stereo not drawn)	4.07%
CCOc1ncccc1C(=O)N1CCCC1Cn1nc(C)cc1C (stereo not drawn)	-4.45%
C[C@@H]1C[C@H]2CN(S(=O)(=O)c3ccc(F)cc3)C[C@H]2O1	3.26%
CN(Cc1ccncc1)C1CCC[C@@H]2CN(c3ncccn3)C[C@H]12 (stereo partly drawn)	-3.21%
Cc1ccc(S(=O)(=O)NCCc2ccoc2)s1	2.69%
Cn1cnn(Cc2c(F)cccc2Br)c1=O	4.48%

Source: ChEMBL document CHEMBL4513216, “Probing the Open Global Health Chemical Diversity Library for Multistage-Active Starting Points for Next-Generation Antimalarials” (ACS Infect Dis, 2020)
